Source: ChEMBL document CHEMBL3593176, “Design and biological evaluation of novel 4-(2-fluorophenoxy)quinoline derivatives bearing an imidazolone moiety as c-Met kinase inhibitors” (Bioorg Med Chem, 2015)

Experiments:
cells [1] = conditions: Homo sapiens, NCI-H460, 72 h
cells [2] = conditions: Homo sapiens, MKN-45, 72 h
A549 = test: cells; conditions: Homo sapiens, A549, 72 h
HT-29 = test: cells; conditions: Homo sapiens, HT-29, 72 h
[3] = molecular target: Epidermal growth factor receptor (Homo sapiens, UniProt P00533); test: Inhibition of EGFR (unknown origin) using poly (Glu, Tyr) 4:1 as substrate after 30 mins by HTRF assay
Chain of Epidermal growth factor receptor (P00533 whole entry): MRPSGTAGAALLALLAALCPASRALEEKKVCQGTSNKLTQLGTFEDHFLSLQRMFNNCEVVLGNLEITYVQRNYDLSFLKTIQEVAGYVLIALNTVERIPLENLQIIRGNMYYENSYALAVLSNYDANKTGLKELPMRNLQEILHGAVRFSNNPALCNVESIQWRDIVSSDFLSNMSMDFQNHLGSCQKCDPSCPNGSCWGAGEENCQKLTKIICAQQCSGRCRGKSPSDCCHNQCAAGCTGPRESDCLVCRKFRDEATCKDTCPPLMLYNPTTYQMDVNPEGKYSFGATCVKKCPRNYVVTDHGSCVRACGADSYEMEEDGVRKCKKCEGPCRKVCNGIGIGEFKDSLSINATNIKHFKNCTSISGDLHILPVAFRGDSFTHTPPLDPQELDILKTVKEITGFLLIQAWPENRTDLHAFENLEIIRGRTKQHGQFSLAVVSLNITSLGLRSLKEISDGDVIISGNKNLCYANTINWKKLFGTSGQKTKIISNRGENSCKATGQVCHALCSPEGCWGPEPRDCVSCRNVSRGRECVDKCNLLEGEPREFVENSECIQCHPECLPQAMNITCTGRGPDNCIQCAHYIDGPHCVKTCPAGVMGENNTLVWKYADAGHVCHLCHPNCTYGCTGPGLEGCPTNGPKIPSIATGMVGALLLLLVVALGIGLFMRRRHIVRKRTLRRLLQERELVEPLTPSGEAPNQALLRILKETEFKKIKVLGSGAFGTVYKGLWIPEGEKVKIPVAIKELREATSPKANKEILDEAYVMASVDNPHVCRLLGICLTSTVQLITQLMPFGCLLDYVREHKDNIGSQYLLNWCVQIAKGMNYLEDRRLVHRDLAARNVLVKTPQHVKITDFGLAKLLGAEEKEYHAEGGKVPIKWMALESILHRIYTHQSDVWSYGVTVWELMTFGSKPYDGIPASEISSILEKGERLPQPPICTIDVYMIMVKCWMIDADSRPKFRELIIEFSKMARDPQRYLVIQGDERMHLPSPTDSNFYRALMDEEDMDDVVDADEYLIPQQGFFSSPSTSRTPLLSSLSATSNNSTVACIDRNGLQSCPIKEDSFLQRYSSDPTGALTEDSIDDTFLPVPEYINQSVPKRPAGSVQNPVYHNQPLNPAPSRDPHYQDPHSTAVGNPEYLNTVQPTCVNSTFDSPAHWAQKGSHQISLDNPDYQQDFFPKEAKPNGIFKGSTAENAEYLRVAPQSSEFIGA
How it was run: (§1)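 Purified tyrosine kinase with poly(Glu,Tyr) 4:1 substrate (20 µg/mL) and ATP (10 mM solution) in 50 mM HEPES pH 7.0 buffer containing DTT, MgCl₂, MnCl₂, 0.1% NaN₃; compounds at various concentrations in 1% DMSO. Inhibition normalised to enzyme-free and uninhibited controls; IC50 from inhibition curves.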

[4] = molecular target: Hepatocyte growth factor receptor (Homo sapiens, UniProt P08581); test: Inhibition of c-Met (unknown origin) using poly (Glu, Tyr) 4:1 as substrate after 30 mins by HTRF assay
Chain of Hepatocyte growth factor receptor (P08581 whole entry): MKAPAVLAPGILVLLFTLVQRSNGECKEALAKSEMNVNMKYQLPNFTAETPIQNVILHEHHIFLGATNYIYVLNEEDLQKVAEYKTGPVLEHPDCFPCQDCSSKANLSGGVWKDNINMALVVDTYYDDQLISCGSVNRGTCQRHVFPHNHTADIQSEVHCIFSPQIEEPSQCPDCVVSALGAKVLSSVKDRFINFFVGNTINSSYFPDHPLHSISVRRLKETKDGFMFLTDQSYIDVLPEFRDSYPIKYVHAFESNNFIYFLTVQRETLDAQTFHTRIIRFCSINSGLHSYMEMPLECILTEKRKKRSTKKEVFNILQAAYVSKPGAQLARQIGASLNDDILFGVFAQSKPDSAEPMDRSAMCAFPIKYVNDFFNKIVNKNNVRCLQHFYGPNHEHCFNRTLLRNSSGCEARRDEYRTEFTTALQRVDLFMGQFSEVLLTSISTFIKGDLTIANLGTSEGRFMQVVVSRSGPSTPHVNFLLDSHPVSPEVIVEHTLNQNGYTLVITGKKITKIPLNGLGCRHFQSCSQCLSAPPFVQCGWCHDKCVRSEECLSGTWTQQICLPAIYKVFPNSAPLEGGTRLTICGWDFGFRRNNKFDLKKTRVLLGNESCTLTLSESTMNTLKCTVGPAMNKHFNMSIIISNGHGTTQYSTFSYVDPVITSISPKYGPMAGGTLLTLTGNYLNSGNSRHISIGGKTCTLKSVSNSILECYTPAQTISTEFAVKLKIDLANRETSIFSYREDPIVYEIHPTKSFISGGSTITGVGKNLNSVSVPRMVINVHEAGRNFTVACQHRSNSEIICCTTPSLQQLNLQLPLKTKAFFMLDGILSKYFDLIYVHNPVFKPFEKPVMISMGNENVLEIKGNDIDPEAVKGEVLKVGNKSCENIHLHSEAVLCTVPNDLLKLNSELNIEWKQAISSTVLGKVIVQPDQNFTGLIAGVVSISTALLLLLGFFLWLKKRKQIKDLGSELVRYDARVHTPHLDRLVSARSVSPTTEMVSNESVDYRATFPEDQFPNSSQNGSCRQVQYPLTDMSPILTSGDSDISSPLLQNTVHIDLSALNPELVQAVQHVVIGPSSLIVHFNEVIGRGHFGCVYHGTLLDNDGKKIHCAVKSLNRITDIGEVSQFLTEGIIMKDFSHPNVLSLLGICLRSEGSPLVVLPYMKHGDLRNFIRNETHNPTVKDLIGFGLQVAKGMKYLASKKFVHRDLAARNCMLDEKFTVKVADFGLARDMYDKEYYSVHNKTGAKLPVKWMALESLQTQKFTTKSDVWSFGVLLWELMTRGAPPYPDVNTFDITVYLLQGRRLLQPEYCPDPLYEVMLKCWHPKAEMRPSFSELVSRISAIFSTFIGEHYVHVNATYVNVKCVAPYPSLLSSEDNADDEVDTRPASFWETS

[5] = molecular target: Vascular endothelial growth factor receptor 2 (Homo sapiens, UniProt P35968); test: Inhibition of VEGFR-2 (unknown origin) using poly (Glu, Tyr) 4:1 as substrate after 30 mins by HTRF assay
[6] = Potency index, ratio of foretinib IC50 to compound IC50 for human H460 cells; assay type: functional
[7] = molecular target: Mast/stem cell growth factor receptor Kit (Homo sapiens, UniProt P10721); test: Inhibition of c-Kit (unknown origin) using poly (Glu, Tyr) 4:1 as substrate after 30 mins by HTRF assay
Chain of Mast/stem cell growth factor receptor Kit (P10721 whole entry): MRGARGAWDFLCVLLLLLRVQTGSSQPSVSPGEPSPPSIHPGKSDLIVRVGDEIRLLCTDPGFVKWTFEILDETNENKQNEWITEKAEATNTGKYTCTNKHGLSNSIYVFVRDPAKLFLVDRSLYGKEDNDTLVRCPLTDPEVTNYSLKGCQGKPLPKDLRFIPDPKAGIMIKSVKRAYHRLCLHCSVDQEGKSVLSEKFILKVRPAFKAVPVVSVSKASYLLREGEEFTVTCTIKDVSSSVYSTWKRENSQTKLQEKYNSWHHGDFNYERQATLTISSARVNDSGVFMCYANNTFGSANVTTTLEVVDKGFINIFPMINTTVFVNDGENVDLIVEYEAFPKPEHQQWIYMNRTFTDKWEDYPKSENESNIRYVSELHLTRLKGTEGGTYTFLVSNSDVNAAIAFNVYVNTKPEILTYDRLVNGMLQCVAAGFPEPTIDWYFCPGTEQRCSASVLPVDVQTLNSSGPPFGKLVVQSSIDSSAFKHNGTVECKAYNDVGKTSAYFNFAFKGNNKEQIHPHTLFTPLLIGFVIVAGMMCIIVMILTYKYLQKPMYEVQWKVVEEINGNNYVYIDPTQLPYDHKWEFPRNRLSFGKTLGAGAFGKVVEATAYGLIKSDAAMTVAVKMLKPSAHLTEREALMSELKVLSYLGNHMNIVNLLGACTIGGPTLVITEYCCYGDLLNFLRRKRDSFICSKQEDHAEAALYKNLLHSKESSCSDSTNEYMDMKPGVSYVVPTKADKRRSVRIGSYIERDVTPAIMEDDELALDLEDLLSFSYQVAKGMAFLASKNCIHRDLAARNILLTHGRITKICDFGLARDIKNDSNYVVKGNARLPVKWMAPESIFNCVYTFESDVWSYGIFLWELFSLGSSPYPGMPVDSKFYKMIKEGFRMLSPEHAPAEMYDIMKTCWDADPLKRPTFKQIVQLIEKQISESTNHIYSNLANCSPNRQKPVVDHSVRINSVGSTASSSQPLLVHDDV
How it was run: as §1

[8] = molecular target: Macrophage-stimulating protein receptor (Homo sapiens, UniProt Q04912); test: Inhibition of Ron (unknown origin) using poly (Glu, Tyr) 4:1 as substrate after 30 mins by HTRF assay
Chain of Macrophage-stimulating protein receptor (Q04912 25-304 limits assumed): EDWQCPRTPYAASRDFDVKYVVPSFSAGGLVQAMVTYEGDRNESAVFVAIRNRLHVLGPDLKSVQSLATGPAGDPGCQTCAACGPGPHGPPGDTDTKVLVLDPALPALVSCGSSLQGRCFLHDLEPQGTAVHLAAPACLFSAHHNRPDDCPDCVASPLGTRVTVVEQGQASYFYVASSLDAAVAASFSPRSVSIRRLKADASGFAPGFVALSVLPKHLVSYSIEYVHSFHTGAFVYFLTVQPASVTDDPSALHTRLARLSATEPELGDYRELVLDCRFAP
Chain of Macrophage-stimulating protein receptor (Q04912 310-1400 limits assumed): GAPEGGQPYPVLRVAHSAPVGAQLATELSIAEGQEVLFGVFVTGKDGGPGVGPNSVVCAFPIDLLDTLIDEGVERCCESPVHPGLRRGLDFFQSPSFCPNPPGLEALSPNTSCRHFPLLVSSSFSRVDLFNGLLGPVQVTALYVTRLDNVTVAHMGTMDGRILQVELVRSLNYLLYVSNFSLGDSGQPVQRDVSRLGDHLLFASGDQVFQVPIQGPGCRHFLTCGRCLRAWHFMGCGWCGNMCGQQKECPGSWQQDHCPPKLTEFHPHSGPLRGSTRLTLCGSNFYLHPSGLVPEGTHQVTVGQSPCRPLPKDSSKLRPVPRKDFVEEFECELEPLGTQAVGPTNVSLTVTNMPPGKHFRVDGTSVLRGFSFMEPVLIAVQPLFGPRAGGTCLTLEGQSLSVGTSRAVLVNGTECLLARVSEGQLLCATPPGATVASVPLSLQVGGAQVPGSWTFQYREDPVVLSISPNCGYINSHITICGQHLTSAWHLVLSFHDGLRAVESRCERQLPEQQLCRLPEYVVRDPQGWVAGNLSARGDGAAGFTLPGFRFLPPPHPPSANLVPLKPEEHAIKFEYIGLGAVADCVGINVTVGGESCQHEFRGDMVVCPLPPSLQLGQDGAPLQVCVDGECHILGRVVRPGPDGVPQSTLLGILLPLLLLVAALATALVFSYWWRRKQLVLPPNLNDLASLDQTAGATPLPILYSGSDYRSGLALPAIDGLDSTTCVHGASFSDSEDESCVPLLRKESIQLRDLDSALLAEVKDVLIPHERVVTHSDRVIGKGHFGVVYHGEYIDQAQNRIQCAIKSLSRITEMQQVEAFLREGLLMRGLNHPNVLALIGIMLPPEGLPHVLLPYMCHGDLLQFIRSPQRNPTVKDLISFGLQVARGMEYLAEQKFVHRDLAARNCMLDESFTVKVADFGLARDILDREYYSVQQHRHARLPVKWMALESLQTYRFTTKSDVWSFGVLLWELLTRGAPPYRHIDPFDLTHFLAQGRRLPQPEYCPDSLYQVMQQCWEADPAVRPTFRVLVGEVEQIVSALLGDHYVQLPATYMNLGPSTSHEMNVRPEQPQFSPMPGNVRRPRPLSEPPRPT
How it was run: as §1

MKN-45 = test: Potency index, ratio of foretinib IC50 to compound IC50 for human MKN45 cells; assay type: functional
[9] = molecular target: T1, Receptor-type tyrosine-protein kinase FLT3 (Homo sapiens, UniProt P36888); test: Inhibition of FLT-3 (unknown origin) using poly (Glu, Tyr) 4:1 as substrate after 30 mins by HTRF assay
T1 sequence (P36888 whole entry): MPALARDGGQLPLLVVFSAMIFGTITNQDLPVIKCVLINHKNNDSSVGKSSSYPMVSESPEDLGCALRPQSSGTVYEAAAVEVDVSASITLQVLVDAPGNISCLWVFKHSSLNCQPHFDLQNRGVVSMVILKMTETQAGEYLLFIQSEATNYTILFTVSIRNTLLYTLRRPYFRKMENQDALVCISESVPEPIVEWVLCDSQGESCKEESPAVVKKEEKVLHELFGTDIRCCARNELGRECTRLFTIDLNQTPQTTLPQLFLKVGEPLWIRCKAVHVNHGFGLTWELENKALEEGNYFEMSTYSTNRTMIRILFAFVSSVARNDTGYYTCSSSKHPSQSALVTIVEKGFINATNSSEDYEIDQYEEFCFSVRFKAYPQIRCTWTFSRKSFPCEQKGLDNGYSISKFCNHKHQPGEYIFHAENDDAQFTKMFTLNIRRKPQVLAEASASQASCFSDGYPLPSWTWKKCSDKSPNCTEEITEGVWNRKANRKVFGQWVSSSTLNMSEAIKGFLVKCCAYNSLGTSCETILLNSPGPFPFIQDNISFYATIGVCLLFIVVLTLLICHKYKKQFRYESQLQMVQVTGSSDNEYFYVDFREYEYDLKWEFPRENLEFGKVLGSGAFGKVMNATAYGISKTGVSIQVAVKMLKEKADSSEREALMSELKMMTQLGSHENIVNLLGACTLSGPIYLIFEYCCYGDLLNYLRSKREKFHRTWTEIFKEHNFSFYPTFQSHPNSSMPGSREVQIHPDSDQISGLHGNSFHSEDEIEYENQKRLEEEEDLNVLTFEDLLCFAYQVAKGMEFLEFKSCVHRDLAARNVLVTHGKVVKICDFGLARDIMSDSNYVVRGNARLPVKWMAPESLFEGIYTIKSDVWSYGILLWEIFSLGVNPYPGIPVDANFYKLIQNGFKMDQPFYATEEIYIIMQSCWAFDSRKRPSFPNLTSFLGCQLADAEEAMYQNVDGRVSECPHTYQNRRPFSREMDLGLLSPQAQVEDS

Row | Structure (SMILES) | IC50 (cells [1]) | IC50 (cells [2]) | IC50 (A549) | IC50 (HT-29) | IC50 [3] | IC50 [4] | IC50 [5] | IC50 [7] | IC50 [8] | IC50 [9] | Ratio IC50 [6] | Ratio IC50 (MKN-45)
1 | COc1cc2c(Oc3ccc(NC(=O)c4c(C)n(-c5ccc(C(F)(F)F)cc5)c(=O)n4C)cc3F)ccnc2cc1OCCCN1CCN(C)CC1 | 360 nM | 98 nM | 500 nM | 260 nM |  |  |  |  |  |  |  | 
2 | COc1cc2c(Oc3ccc(NC(=O)c4c(C)n(-c5ccc(C)cc5)c(=O)n4C)cc3F)ccnc2cc1OCCCN1CCC(C)CC1 | 940 nM | 430 nM | 1120 nM | 790 nM |  |  |  |  |  |  |  | 
3 | COc1cc2c(Oc3ccc(NC(=O)c4c(C)n(-c5ccc(C)cc5)c(=O)n4C)cc3F)ccnc2cc1OCCCN1CCN(C)CC1 | 510 nM | 360 nM | 830 nM | 490 nM |  |  |  |  |  |  |  | 
4 | COc1ccc(-n2c(C)c(C(=O)Nc3ccc(Oc4ccnc5cc(OCCCN6CCC(C)CC6)c(OC)cc45)c(F)c3)n(C)c2=O)cc1 | 940 nM | 490 nM | 1040 nM | 790 nM |  |  |  |  |  |  |  | 
5 | COc1ccc(-n2c(C)c(C(=O)Nc3ccc(Oc4ccnc5cc(OCCCN6CCN(C)CC6)c(OC)cc45)c(F)c3)n(C)c2=O)cc1 | 690 nM | 440 nM | 960 nM | 560 nM |  |  |  |  |  |  |  | 
6 | COc1cc2c(Oc3ccc(NC(=O)c4c(C)n(-c5ccc(F)cc5)c(=O)n4C)cc3F)ccnc2cc1OCCCN1CCC(C)CC1 | 250 nM | 84 nM | 520 nM | 240 nM |  |  |  |  |  |  |  | 
7 | COc1cc2c(Oc3ccc(NC(=O)c4c(C)n(-c5ccc(F)cc5)c(=O)n4C)cc3F)ccnc2cc1OCCCN1CCN(C)CC1 | 260 nM | 67 nM | 430 nM | 190 nM |  |  |  |  |  |  |  | 
8 | COc1cc2c(Oc3ccc(NC(=O)c4c(C)n(-c5ccc(F)c(F)c5)c(=O)n4C)cc3F)ccnc2cc1OCCCN1CCOCC1 | 540 nM | 170 nM | 620 nM | 390 nM |  |  |  |  |  |  |  | 
9 | COc1cc2c(Oc3ccc(NC(=O)c4c(C)n(-c5ccc(F)c(F)c5)c(=O)n4C)cc3F)ccnc2cc1OCCCN1CCC(C)CC1 | 230 nM | 95 nM | 530 nM | 230 nM |  |  |  |  |  |  |  | 
10 | COc1cc2c(Oc3ccc(NC(=O)c4c(C)n(-c5ccc(F)c(F)c5)c(=O)n4C)cc3F)ccnc2cc1OCCCN1CCN(C)CC1 | 240 nM | 86 nM | 400 nM | 180 nM |  |  |  |  |  |  |  | 
11 | COc1cc2c(Oc3ccc(NC(=O)c4c(C)n(-c5ccc(F)c(Cl)c5)c(=O)n4C)cc3F)ccnc2cc1OCCCN1CCC(C)CC1 | 250 nM | 89 nM | 430 nM | 200 nM |  |  |  |  |  |  |  | 
12 | COc1cc2c(Oc3ccc(NC(=O)c4c(C)n(-c5ccc(F)c(Cl)c5)c(=O)n4C)cc3F)ccnc2cc1OCCCN1CCN(C)CC1 | 210 nM | 73 nM | 380 nM | 140 nM |  |  |  |  |  |  |  | 
13 | COc1cc2c(Oc3ccc(NC(=O)c4c(C)n(-c5ccc(OC(F)(F)F)cc5)c(=O)n4C)cc3F)ccnc2cc1OCCCN1CCC(C)CC1 | 590 nM | 140 nM | 620 nM | 400 nM |  |  |  |  |  |  |  | 
14 | COc1cc2c(Oc3ccc(NC(=O)c4c(C)n(-c5ccc(OC(F)(F)F)cc5)c(=O)n4C)cc3F)ccnc2cc1OCCCN1CCN(C)CC1 | 340 nM | 120 nM | 440 nM | 270 nM |  |  |  |  |  |  |  | 
15 | COc1cc2c(Oc3ccc(NC(=O)c4c(C)n(-c5ccc(C(F)(F)F)cc5)c(=O)n4C)cc3F)ccnc2cc1OCCCN1CCC(C)CC1 | 410 nM | 130 nM | 540 nM | 360 nM |  |  |  |  |  |  |  | 
16 | COc1cc2c(Oc3ccc(NC(=O)c4c(C)n(-c5cccc(C(F)(F)F)c5)c(=O)n4C)cc3F)ccnc2cc1OCCCN1CCC(C)CC1 | 580 nM | 320 nM | 880 nM | 520 nM |  |  |  |  |  |  |  | 
17 | COc1cc2c(Oc3ccc(NC(=O)c4c(C)n(-c5cccc(C(F)(F)F)c5)c(=O)n4C)cc3F)ccnc2cc1OCCCN1CCN(C)CC1 | 570 nM | 200 nM | 770 nM | 430 nM |  |  |  |  |  |  |  | 
18 | COc1cc2c(Oc3ccc(NC(=O)c4c(C)n(-c5ccccc5C(F)(F)F)c(=O)n4C)cc3F)ccnc2cc1OCCCN1CCC(C)CC1 | 220 nM | 81 nM | 450 nM | 140 nM |  |  |  |  |  |  |  | 
19 | COc1cc2c(Oc3ccc(NC(=O)c4c(C)n(-c5ccccc5C(F)(F)F)c(=O)n4C)cc3F)ccnc2cc1OCCCN1CCN(C)CC1 | 190 nM | 69 nM | 370 nM | 130 nM |  |  |  |  |  |  |  | 
20 | COc1cc2c(Oc3ccc(NC(=O)c4[nH]c(=O)n(-c5ccccc5Cl)c4C)cc3F)ccnc2cc1OCCCN1CCN(C)CC1 | 100 nM | 14 nM | 250 nM | 86 nM | > 100000 nM | 1.42 nM | 92.6 nM | 38.2 nM | 270 nM | 134 nM | 2.1 | 8.6

The next lines start with results.

Row | IC50 (cells [1]) | IC50 (cells [2]) | IC50 (A549) | IC50 (HT-29) | IC50 [3] | IC50 [4] | IC50 [5] | IC50 [7] | IC50 [8] | IC50 [9] | Structure (SMILES) | Ratio IC50 [6] | Ratio IC50 (MKN-45)
21 | 790 nM | 320 nM | 980 nM | 740 nM |  |  |  |  |  |  | COc1cc2c(Oc3ccc(NC(=O)c4c(C)n(-c5ccccc5)c(=O)n4C)cc3F)ccnc2cc1OCCCN1CCOCC1 |  | 
22 | 1030 nM | 510 nM | 1460 nM | 940 nM |  |  |  |  |  |  | COc1cc2c(Oc3ccc(NC(=O)c4c(C)n(-c5ccccc5)c(=O)n4C)cc3F)ccnc2cc1OCCCN1CCCC1 |  | 
23 | 650 nM | 240 nM | 790 nM | 560 nM |  |  |  |  |  |  | COc1cc2c(Oc3ccc(NC(=O)c4c(C)n(-c5ccccc5)c(=O)n4C)cc3F)ccnc2cc1OCCCN1CCCCC1 |  | 
24 | 590 nM | 210 nM | 660 nM | 360 nM |  |  |  |  |  |  | COc1cc2c(Oc3ccc(NC(=O)c4c(C)n(-c5ccccc5)c(=O)n4C)cc3F)ccnc2cc1OCCCN1CCC(C)CC1 |  | 
25 | 420 nM | 190 nM | 600 nM | 300 nM |  |  |  |  |  |  | COc1cc2c(Oc3ccc(NC(=O)c4c(C)n(-c5ccccc5)c(=O)n4C)cc3F)ccnc2cc1OCCCN1CCN(C)CC1 |  | 
26 | 200 nM | 62 nM | 420 nM | 170 nM |  |  |  |  |  |  | COc1cc2c(Oc3ccc(NC(=O)c4c(C)n(-c5ccc(Cl)cc5)c(=O)n4C)cc3F)ccnc2cc1OCCCN1CCC(C)CC1 |  | 
27 | 170 nM | 58 nM | 360 nM | 140 nM |  |  |  |  |  |  | COc1cc2c(Oc3ccc(NC(=O)c4c(C)n(-c5ccc(Cl)cc5)c(=O)n4C)cc3F)ccnc2cc1OCCCN1CCN(C)CC1 |  | 
28 | 550 nM | 160 nM | 680 nM | 280 nM |  |  |  |  |  |  | COc1cc2c(Oc3ccc(NC(=O)c4c(C)n(-c5ccc(Br)cc5)c(=O)n4C)cc3F)ccnc2cc1OCCCN1CCC(C)CC1 |  | 
29 | 360 nM | 120 nM | 480 nM | 290 nM |  |  |  |  |  |  | COc1cc2c(Oc3ccc(NC(=O)c4c(C)n(-c5ccc(Br)cc5)c(=O)n4C)cc3F)ccnc2cc1OCCCN1CCN(C)CC1 |  | 
30 | 180 nM | 43 nM | 320 nM | 150 nM |  |  |  |  |  |  | COc1cc2c(Oc3ccc(NC(=O)c4c(C)n(-c5ccccc5Cl)c(=O)n4C)cc3F)ccnc2cc1OCCCN1CCC(C)CC1 |  | 
31 | 130 nM | 37 nM | 310 nM | 120 nM |  |  |  |  |  |  | COc1cc2c(Oc3ccc(NC(=O)c4c(C)n(-c5ccccc5Cl)c(=O)n4C)cc3F)ccnc2cc1OCCCN1CCN(C)CC1 |  | 
